ERp5 inh = inhibitors of ERp5-driven insulin aggregation, primary screen, biochemical, turbidity, absorbance 650 nm, single point; Protein disulfide-isomerase A6 (Homo sapiens), Q15084; 90 min; inhibition, % at 9.99 µM; hit rate 0.05% among 350,000;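 active = mean replicate inhibition above about 25%, with every replicate also reaching it, limit read from the data, passing the limit was not always enough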
Target sequence (Q15084 whole entry, looked up): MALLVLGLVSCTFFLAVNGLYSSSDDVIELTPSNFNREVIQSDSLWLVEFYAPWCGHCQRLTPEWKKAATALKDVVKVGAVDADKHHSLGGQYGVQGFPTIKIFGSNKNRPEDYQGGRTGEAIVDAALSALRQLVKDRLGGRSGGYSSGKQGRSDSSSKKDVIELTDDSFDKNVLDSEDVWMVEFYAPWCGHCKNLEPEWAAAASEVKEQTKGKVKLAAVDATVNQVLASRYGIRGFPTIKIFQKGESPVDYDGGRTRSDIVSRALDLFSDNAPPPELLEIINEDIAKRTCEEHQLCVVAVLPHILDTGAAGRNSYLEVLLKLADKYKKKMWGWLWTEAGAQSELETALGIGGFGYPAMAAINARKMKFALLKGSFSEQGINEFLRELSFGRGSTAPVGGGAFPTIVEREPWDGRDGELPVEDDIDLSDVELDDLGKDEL
PDI inh = inhibitors of human PDI, primary screen, biochemical, turbidity, single point, plate reader. hit rate 0.052% among 350,000. inhibition, % at 10 µM. Protein disulfide-isomerase (Homo sapiens), P07237. AID 588391, 2011. PDI insulin aggregation turbidity, A650, 90 min;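 active = mean inhibition across replicates of 30% or more, whatever share of single replicates reach that level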
GSIS activator = GLuc luminescence reporter in INS-1E cells, primary screen for activators of glucose-dependent secretion of insulin. hit rate 0.61% among 370,000. INS-1E GLuc reporter insulin secretion, 2-3 h. activation, % at 16.6 µM;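 active = lowest replicate activation of at least 40%, so every replicate reaches that level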;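 also: 0% = median of neutral control wells and 100% = median of IBMX positive control wells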
S100A4 MyoIIA = inhibitors of S100A4-myosin IIA peptide binding, primary screen, biochemical, fluorescence polarization, TAMRA-MyoIIA peptide; Protein S100-A4 (Homo sapiens), P26447; hit rate 0.14% among 360,000; inhibition, % at 10.7 µM; AID 652163, 2013;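 active = mean inhibition of at least 70% across replicates, with every replicate also reaching that level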
Target sequence (P26447 whole entry, looked up): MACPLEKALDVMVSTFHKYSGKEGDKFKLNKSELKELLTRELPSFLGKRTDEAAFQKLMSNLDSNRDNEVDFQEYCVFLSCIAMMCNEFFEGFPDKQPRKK
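Test system: S100A4 monomer protein. Medium: HEPES buffer with Ca2+, pH 7.2. Reagent: fluorescent myosin IIA peptide, 5 nM. Compound dosing: single-point compound testing. Timing: 5 min between mix addition and reading. Benchmarks: DMSO neutral and TFP positive wells.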
SIRT5 block = SIRT5 desuccinylase inhibitors, primary screen, biochemical, fluorescence imaging, single point, set 5; NAD-dependent protein deacylase sirtuin-5, mitochondrial (Homo sapiens), Q9NXA8; Purified SirT5, succinyl-peptide AMC, trypsin-coupled fluorescence; inhibition, % at 15 µM; hit rate 1.1% among 330,000; AID 652115, 2013; in the data active = inhibition above about 15%
* = called active by the depositor; x = no result shown; ! = a repeat was not active. A selection: hits, their analogues and other compounds. The true share with any hit is near 1.5%.

SMILES	ERp5 inh	PDI inh	GSIS activator	S100A4 MyoIIA	SIRT5 block
Cc1ccc(N(CN2C(=O)c3ccccc3C2=O)C(=O)c2ccc([N+](=O)[O-])cc2[N+](=O)[O-])cc1	-5	6	-2	2	112*
CC=Cc1ccc2n(c1=O)C[C@H]1[C@H](CO)[C@@H](C(=O)NCC3CC3)[C@@H]2N1Cc1cccnc1 (mixture of isomers)	-3	x	-2	122*	-6
O=C(CN1C(=O)NC2(CCCC2)C1=O)Nc1cc(C(F)(F)F)ccc1N1CCCCC1	34*	-11	-34	-4	-5
C[C@H](CO)N1C[C@H](C)[C@@H](CN(C)C(=O)c2ccccc2)Oc2ncc(/C=C/c3ccccc3)cc2C1=O	-20	x	-29	-14	-10
Cc1ccc(NC(=O)COC(=O)c2ccc([N+](=O)[O-])s2)c(C)c1	-7	0	0	0	-8
C[C@@H]1CCCCO[C@@H](CN(C)C(=O)c2ccccc2)[C@@H](C)CN([C@@H](C)CO)C(=O)c2cc(NC(=O)Nc3ccc4c(c3)OCO4)ccc2O1	x	x	-12	x	x
Cc1ccc(/C=C/C(=O)N2CCN(c3cccc(C(F)(F)F)c3)CC2)cc1	3	6	x	-5	30*
CCCN1C[C@@H](C)[C@@H](OC)CN(C)C(=O)c2cc(NC(=O)c3cnccn3)ccc2OC[C@H]1C	4	x	20	12	-1
CCCNC(=O)N(C)C[C@H]1Oc2cc(C#CCN(C)C)ccc2S(=O)(=O)N([C@@H](C)CO)C[C@@H]1C	-9	x	2	-6	10
COc1ccc(C[C@H]2CN3C(=NC[C@@H]3Cc3ccccc3)N2CCNC(=O)CCC2CCCCC2)cc1	5	1	155*	2	-1
O=C(Nc1ccc(F)cc1)N[C@@H]1CC[C@@H](CCn2cc(C3(O)CCCC3)nn2)O[C@H]1CO	-4	x	-18	9	-2
C[C@H](CO)N1C[C@H](C)[C@@H](CN(C)C(=O)Cc2ccccc2)OCCCC[C@H](C)Oc2ccc(NS(=O)(=O)c3ccccc3)cc2C1=O	0	x	-20	-2	3
C[C@H](CO)N1C[C@H](C)[C@@H](CN(C)C(=O)Nc2ccc3c(c2)OCO3)OCCCC[C@H](C)Oc2ccc(NC(=O)CCCN(C)C)cc2C1=O	2	x	2	-12	0
Nc1[nH]c(C(=O)c2ccccc2)c(-c2ccc(Cl)c(Cl)c2)c1C(=O)NCCc1c[nH]c2ccccc12	-2	x	-22	-4	-1
COc1cccc(NC(=O)N(C)C[C@H]2OCc3ccccc3-c3c(n(C)c4ccccc34)C(=O)N([C@@H](C)CO)C[C@H]2C)c1	0	x	-11	-4	6
Cc1ccc(S(=O)(=O)N2CCC(C(=O)Nc3ccc(C(C)C)cc3)CC2)cc1	2	-3	-55	4	0
COc1ccc(N2CC(C(=O)N3CCc4ccccc43)CC2=O)cc1 (stereo not drawn)	-2	-3	66*	-3	-1
CCC(=O)N1C[C@H](C)[C@@H](OC)CN(C)C(=O)c2ccc(NC(=O)Nc3ccccc3)cc2OC[C@H]1C	-1	x	-12	124*	5
COC(=O)C[C@H]1C[C@H]2c3cc(NC(=O)Cc4ccncc4)ccc3O[C@H]2[C@H](CO)O1	61*	x	-13	1	0
Cc1ccc(S(=O)(=O)Oc2ccc(/C=N/N=C3/NC(=O)C(CC(=O)O)S3)cc2)cc1 (stereo not drawn)	0	3	7	-2	28*
CC1(C)CC(=O)c2cc(C(=O)NNc3ccccc3)c(=O)n(-c3ccccc3)c2C1	-3	1	-12	-14	21*
Nc1ccc(C(=O)O)c(O)c1	-1	3	15	-1	15*!
O=C1N/C(=N/c2ccccn2)SC1Cc1ccccc1 (stereo not drawn)	x	3	-10	x	x
C[C@@H]1CCCCO[C@H](CN(C)Cc2ccncc2)[C@H](C)CN([C@@H](C)CO)C(=O)c2cc(NS(C)(=O)=O)ccc2O1	-5	x	7	-1	2
CCCC(=O)Nc1ccc2c(c1)OC[C@@H](C)NC[C@H](C)[C@@H](OC)CN(C)C2=O	0	x	-2	6	-4
SMILES	ERp5 inh	PDI inh	GSIS activator	S100A4 MyoIIA	SIRT5 block
CN(C)S(=O)(=O)c1cccc(NC(=S)N/N=C/c2cc(Br)ccc2O)c1	-4	-5	-23	1	29*
O=C(Nc1ccc(N2CCOCC2)c2nonc12)C1CCCC1	x	14	x	x	x
O=[N+]([O-])c1cc(Cl)ccc1NCCNc1ncc(C(F)(F)F)cc1Cl	x	0	58*	x	x
Cc1cc2oc(=O)cc(CN3CCOCC3)c2c(C)c1Cl	-11	3	41*	-5	-3
O=C(O)[C@@H]1[C@@H](CO)[C@@H]2Cn3c(ccc(/C=C/c4ccccc4)c3=O)[C@@H]2N1C(=O)C1CCCC1	0	x	7	110*	-110
COc1ccc(CN(C)C[C@@H]2Oc3ccc(NC(=O)c4ccncc4)cc3C(=O)N([C@@H](C)CO)C[C@H]2C)cc1	-5	x	-2	-3	-5
O=S(=O)(c1ccc(F)cc1)N1CCCCN2[C@H](C1)[C@@H](c1ccc(C#CC3CCCC3)cc1)[C@@H]2CO	1	x	x	60	1
CCC(=O)N1[C@@H]2c3ccc(C4=CCCC4)c(=O)n3C[C@@H]2[C@@H](CO)[C@@H]1C(=O)NCc1ccccc1	6	x	-1	4	-2
COc1ccc(C=C(C(=O)O)c2ccc(OC)cc2)cc1	-2	2	49*	-7	-1
COc1ccc(NS(=O)(=O)c2ccc(Oc3cccc(C(=O)O)c3)cc2)cc1	2	3	12	4	0
Cc1ccc(S(=O)(=O)N(C)C[C@H]2OCCCC[C@H](C)Oc3ccc(NS(=O)(=O)c4ccc(Cl)cc4)cc3C(=O)N([C@H](C)CO)C[C@H]2C)cc1	0	x	-4	-2	26*
CN(C)C(=O)COC(=O)c1cccnc1Nc1ccccc1F	-2	6	80*	-6	1
COC(=O)c1ccccc1NCCO	0	-2	120*	-2	-2
O=C(Nc1ccc(Cl)c(Cl)c1)N[C@H]1CC[C@@H](CCNC(=O)c2ccc(F)cc2)O[C@H]1CO	-3	x	-34	12	-2
C[C@H]1CN([C@@H](C)CO)C(=O)c2cc(-c3ccc(F)cc3)cnc2O[C@H]1CN(C)C(=O)c1ccccc1F	2	x	10	-17	-6
CN(c1ccc(C(=O)N2CCN(Cc3ccc4c(c3)OCO4)CC2)cc1)S(=O)(=O)c1ccccc1	x	4	-27	x	x
O=C(C1CCCCC1)N1C[C@H](n2cc(-c3ccc(F)cc3)nn2)[C@@H](O)C[C@@H]1c1ccccc1	-3	-1	-16	-1	2
Cc1nc2ccccc2c2nc(NC(=O)C(F)(F)F)nn12	-5	-6	50*	-6	6
Nc1nc(-c2ccc(C(=O)O)cc2)cs1	2	-6	-9	3	38*
O=C(Cc1cccc2ccccc12)NN1C(=O)CSC1=S	-2	-3	26	26	13
COC(=O)c1ccc(-c2noc(CN3CCCC(CNC(C)=O)C3)n2)cc1 (stereo not drawn)	0	2	-8	2	35*

High-throughput results from PubChem BioAssay.
